Measured values: ChEMBL document CHEMBL3352088, “Novel derivatives of usnic acid effectively inhibiting reproduction of influenza A virus” (Bioorg Med Chem, 2014)

assay: Antiviral activity against rimantidine, amantidine-resistant Influenza A virus (A/California/07/09(H1N1)) pdm09 infected in MDCK cells assessed as inhibition of viral replication after 1 hrs by hemagglutination assay; assay type: functional, Influenza A virus (A/California/07/2009(H1N1)); details: read-out: ED50 (the source's name)
Method in brief: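 MDCK cells were pre-incubated 1 h at 37°C with serial twofold compound dilutions in MEM containing 2 mM arginine, 2 mM glutamine and 2 microgram/mL trypsin, then infected and cultured 48 h at 36°C. Supernatant was mixed with 1% chicken erythrocytes for 1 h at room temperature to read hemagglutination titer. ED50 is the concentration that halves virus production versus untreated cells.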

Compound | EC50 [µM]
CC(=O)c1c(O)c(C)c(O)c2c1OC1=Cc3c(c(C)nn3-c3ccccc3)C(=O)[C@@]12C | 69.5
CC(=O)c1c(O)c(C)c(O)c2c1OC1=Cc3c(c(C)nn3-c3ccccc3)C(=O)[C@]12C | 56.3
CC(=O)c1c(O)c(C)c(O)c2c1OC1=Cc3c(c(C)nn3-c3ccccc3)[C@@H](O)[C@@]12C | 2.4
CC(=O)c1c(O)c(C)c(O)c2c1OC1=CC(=O)/C(=C(/C)NCC(=O)O)C(=O)[C@@]12C | 11.2
CC(=O)c1c(O)c(C)c(O)c2c1OC1=CC(=O)/C(=C(/C)NCC(=O)O)C(=O)[C@]12C | 10.7
CC(=O)c1c(O)c(C)c(O)c2c1OC1=CC(=O)/C(=C(/C)NCCC(=O)O)C(=O)[C@@]12C | 7.2
CC(=O)c1c(O)c(C)c(O)c2c1OC1=CC(=O)/C(=C(/C)NCCC(=O)O)C(=O)[C@]12C | 14.5
CC(=O)C1=C(O)C=C2O[C@]34O[C@@]3(C(C)=O)C(=O)C(C)=C(O)[C@]4(O)[C@@]2(C)C1=O | 10.6
CC(=O)c1c(O)c(C)c(O)c2c1OC1=CC(=O)/C(=C(/C)NCCCC(=O)O)C(=O)[C@@]12C | 35
CSCC[C@H](N/C(C)=C1\C(=O)C=C2Oc3c(C(C)=O)c(O)c(C)c(O)c3[C@@]2(C)C1=O)C(=O)O | 4.2
CC(=O)C1=C(O)C[C@H]2Oc3c(C(C)=O)c(O)c(C)c(O)c3[C@@]2(C)C1=O | 8.1
CC(=O)c1c(O)c(C)c(O)c2c1OC1=CC(=O)/C(=C(/C)N[C@@H](CC(C)C)C(=O)O)C(=O)[C@@]12C | 6.6
CC(=O)c1c(O)c(C)c(O)c2c1OC1=CC(=O)/C(=C(/C)N[C@H](CC(=O)O)CC(C)C)C(=O)[C@]12C | 6.6
CC(=O)c1c(O)c(C)c(O)c2c1OC1=CC(=O)/C(=C(/C)NCCCC(=O)O)C(=O)[C@]12C | 28
CC(=O)c1c(O)c(C)c(O)c2c1OC1=Cc3c(c(C)nn3-c3cccc(C(F)(F)F)c3)C(=O)[C@@]12C | 68.4
CC(=O)c1c(O)c(C)c(O)c2c1OC1=Cc3c(c(C)nn3-c3ccccc3)[C@H](O)[C@]12C | 12
COc1c(C)c(O)c(C(=O)/C=C/c2ccccc2)c2c1[C@]1(C)C(=Cc3c(c(C)nn3-c3ccccc3)[C@H]1O)O2 | 32.7
COc1c(C)c(O)c(C(=O)/C=C/c2ccc(Cl)cc2)c2c1[C@]1(C)C(=Cc3c(c(C)nn3-c3ccccc3)[C@H]1O)O2 | 55.1
COc1ccccc1/C=C/C(=O)c1c(O)c(C)c(OC)c2c1OC1=Cc3c(c(C)nn3-c3ccccc3)[C@@H](O)[C@@]12C | 82.7
COc1ccc(/C=C/C(=O)c2c(O)c(C)c(OC)c3c2OC2=Cc4c(c(C)nn4-c4ccccc4)[C@@H](O)[C@@]23C)cc1OC | 34.5
COc1cccc(/C=C/C(=O)c2c(O)c(C)c(OC)c3c2OC2=Cc4c(c(C)nn4-c4ccccc4)[C@@H](O)[C@@]23C)c1OC | 50.7
COc1ccc(/C=C/C(=O)c2c(O)c(C)c(OC)c3c2OC2=Cc4c(c(C)nn4-c4ccccc4)[C@@H](O)[C@@]23C)c(OC)c1OC | 32.8
COc1cc(/C=C/C(=O)c2c(O)c(C)c(OC)c3c2OC2=Cc4c(c(C)nn4-c4ccccc4)[C@@H](O)[C@@]23C)cc(OC)c1OC | 8.2
COc1ccc(OC)c(/C=C/C(=O)c2c(O)c(C)c(OC)c3c2OC2=Cc4c(c(C)nn4-c4ccccc4)[C@@H](O)[C@@]23C)c1 | 25.9
COc1ccc(/C=C/C(=O)c2c(O)c(C)c(OC)c3c2OC2=Cc4c(c(C)nn4-c4ccccc4)[C@@H](O)[C@@]23C)c(OC)c1 | 25.9
COc1c(C)c(O)c(C(=O)/C=C/c2ccc(SC)cc2)c2c1[C@]1(C)C(=Cc3c(c(C)nn3-c3ccccc3)[C@H]1O)O2 | 53
COc1cccc(/C=C/C(=O)c2c(O)c(C)c(OC)c3c2OC2=Cc4c(c(C)nn4-c4ccccc4)C(=O)[C@@]23C)c1OC | 8.7
COc1ccc(-c2cc(-c3c(O)c(C)c(OC)c4c3OC3=Cc5c(c(C)nn5-c5ccccc5)[C@@H](O)[C@@]34C)n[nH]2)cc1 | 102

Compound | EC50 [µM]
COc1c(C)c(O)c(C(=O)/C=C/c2ccccc2)c2c1[C@@]1(C)C(=Cc3c(c(C)nn3-c3ccccc3)[C@@H]1O)O2 | 60.6
COc1c(C)c(O)c(C(=O)/C=C/c2ccc(Cl)cc2)c2c1[C@@]1(C)C(=Cc3c(c(C)nn3-c3ccccc3)[C@@H]1O)O2 | 79.4
COc1ccccc1/C=C/C(=O)c1c(O)c(C)c(OC)c2c1OC1=Cc3c(c(C)nn3-c3ccccc3)[C@H](O)[C@]12C | 64.9
COc1cccc(/C=C/C(=O)c2c(O)c(C)c(OC)c3c2OC2=Cc4c(c(C)nn4-c4ccccc4)[C@H](O)[C@]23C)c1OC | 76.4
CC(=O)C1=C(O)C=C2Oc3c4c(c(C)c(O)c3[C@]2(C)C1=O)OCC4=O | 64.3
CC(=O)C1=C(O)C=C2Oc3c4c(c(C)c(O)c3[C@@]2(C)C1=O)OCC4=O | 64.3
COc1ccccc1/C=C1\Oc2c(C)c(O)c3c(c2C1=O)OC1=CC(O)=C(C(C)=O)C(=O)[C@@]13C | 4.8
CC(=O)C1=C(O)C=C2Oc3c4c(c(C)c(O)c3[C@@]2(C)C1=O)O/C(=C\c1ccc(Br)cc1)C4=O | 4.7
CC(=O)C1=C(O)C=C2Oc3c4c(c(C)c(O)c3[C@@]2(C)C1=O)O/C(=C\c1ccncc1)C4=O | 7.7
CC(=O)C1=C(O)C=C2Oc3c4c(c(C)c(O)c3[C@@]2(C)C1=O)O/C(=C\c1cccnc1)C4=O | 7
CC(=O)C1=C(O)C=C2Oc3c(C(=O)CSc4nc5ccccc5s4)c(O)c(C)c(O)c3[C@@]2(C)C1=O | 29.5
CC(=O)C1=C(O)C=C2Oc3c(C(=O)CSc4nc5ccccc5o4)c(O)c(C)c(O)c3[C@@]2(C)C1=O | 2
CC(=O)C1=C(O)C=C2Oc3c(C(=O)CSCc4ccccc4)c(O)c(C)c(O)c3[C@@]2(C)C1=O | 2.1
CC(=O)C1=C(O)C=C2Oc3c(C(=O)CSCc4ccc(C)cc4)c(O)c(C)c(O)c3[C@@]2(C)C1=O | 2.1
CC(=O)C1=C(O)C=C2Oc3c(C(=O)CSCc4ncccc4C(=O)O)c(O)c(C)c(O)c3[C@@]2(C)C1=O | 56.3
COc1c(C)c(O)c2c(c1C(=O)CSC1=NCCS1)OC1=CC(O)=C(C(C)=O)C(=O)[C@@]12C | 14.7
COc1ccc2[nH]c(SCC(=O)c3c(OC)c(C)c(O)c4c3OC3=CC(O)=C(C(C)=O)C(=O)[C@@]34C)nc2c1 | 24.3
COc1c(C)c(O)c2c(c1C(=O)CSc1nc3ccccc3o1)OC1=CC(O)=C(C(C)=O)C(=O)[C@]12C | 23.7
COc1c(C)c(O)c2c(c1C(=O)CSCCC(=O)O)OC1=CC(O)=C(C(C)=O)C(=O)[C@@]12C | 161
CC(=O)C1=C(O)C=C2Oc3c(C(C)=O)c(OC(F)(Cl)C(F)F)c(C)c(O)c3[C@@]2(C)C1=O (stereo not given in full) | 7.2
CC(=O)C1=C(O)C=C2Oc3c(C(C)=O)c(OC(=O)c4ccccc4Br)c(C)c(OC(=O)c4ccccc4Br)c3[C@@]2(C)C1=O | 7.8
CC(=O)C1=C(O)C=C2O[C@@]34O[C@]3(C(C)=O)C(=O)C(C)=C(O)[C@@]4(O)[C@]2(C)C1=O | 28.7
CC(=O)[C@@]12O[C@@]13OC1=Cc4c(c(C)nn4-c4ccccc4)C(=O)[C@]1(C)[C@@]3(O)C(O)=C(C)C2=O | 13.4
COc1c(C)c(O)c(C(C)=O)c2c1[C@]1(C)C(=Cc3c(c(C)nn3-c3ccccc3)CC13CO3)O2 (single isomer, unassigned; (+)) | 262
COc1c(C)c(O)c(C(=O)/C=C/c2ccccc2)c2c1[C@]1(C)C(=Cc3c(c(C)nn3-c3ccccc3)CC13CO3)O2 (single isomer, unassigned; (+)) | 5.5
CC(=O)C1=C(O)C=C2Oc3c(C(C)=O)c(O)c(C)c(O)c3[C@@]2(C)C1=O [(+)-USNIC ACID] | 51.7
CC(=O)C1=C(O)C=C2Oc3c(C(C)=O)c(O)c(C)c(O)c3[C@]2(C)C1=O [(-)-USNIC ACID] | 13.1
